Test [1] deals with T1, Toll-like receptor 7 (Homo sapiens) (UniProt Q9NYK1).
T1 sequence (whole entry): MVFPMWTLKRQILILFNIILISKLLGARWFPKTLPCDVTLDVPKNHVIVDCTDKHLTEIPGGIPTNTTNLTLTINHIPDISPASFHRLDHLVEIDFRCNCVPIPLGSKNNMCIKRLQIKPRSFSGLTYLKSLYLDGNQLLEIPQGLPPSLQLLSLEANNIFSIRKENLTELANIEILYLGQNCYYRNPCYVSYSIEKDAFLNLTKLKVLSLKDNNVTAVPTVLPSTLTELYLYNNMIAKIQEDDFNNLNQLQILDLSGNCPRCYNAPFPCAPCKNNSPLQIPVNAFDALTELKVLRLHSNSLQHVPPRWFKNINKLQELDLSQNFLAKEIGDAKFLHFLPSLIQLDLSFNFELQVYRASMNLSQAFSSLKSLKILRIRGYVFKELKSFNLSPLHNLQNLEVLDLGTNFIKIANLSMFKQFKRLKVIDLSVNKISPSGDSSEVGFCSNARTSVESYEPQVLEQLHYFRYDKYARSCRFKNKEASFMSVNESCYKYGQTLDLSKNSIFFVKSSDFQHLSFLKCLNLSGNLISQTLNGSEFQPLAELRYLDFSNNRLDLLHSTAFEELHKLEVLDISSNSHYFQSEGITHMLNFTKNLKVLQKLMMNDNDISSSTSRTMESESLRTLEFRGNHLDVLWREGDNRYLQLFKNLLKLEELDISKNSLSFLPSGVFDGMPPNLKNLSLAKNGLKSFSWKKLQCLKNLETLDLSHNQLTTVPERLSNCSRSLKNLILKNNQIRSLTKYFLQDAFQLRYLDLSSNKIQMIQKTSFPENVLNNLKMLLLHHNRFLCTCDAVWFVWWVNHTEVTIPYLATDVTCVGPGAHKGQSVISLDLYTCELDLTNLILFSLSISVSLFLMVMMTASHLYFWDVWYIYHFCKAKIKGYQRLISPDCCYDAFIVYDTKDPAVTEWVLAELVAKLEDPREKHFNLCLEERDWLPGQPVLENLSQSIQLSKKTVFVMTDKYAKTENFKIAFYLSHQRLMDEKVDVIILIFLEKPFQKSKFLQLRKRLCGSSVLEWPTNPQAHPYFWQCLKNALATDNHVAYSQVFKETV
As to the kind of experiment: Activation of human TLR7 expressed in HEK293XL assessed as fold induction of NF-kappaB activity at 50 ug/ml after 18 hrs by reporter gene assay relative to control. The procedure, abridged:
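HEK293 cells stably expressing human TLR7 or TLR8, transiently transfected with SEAP reporter plasmid; medium replaced, SIMRA compounds added, 18 h incubation. Supernatant SEAP measured by QuantiBlue; expressed as fold increase in NF-κB activity over PBS control. Tabulated data at 50 μg/mL, representative of three independent experiments.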
(In a reporter assay the amount or activity of a reporter protein is the signal.)

The target of test [2] is T2, Toll-like receptor 9 (Mus musculus) (UniProt Q9EQU3).
T2 sequence (whole entry): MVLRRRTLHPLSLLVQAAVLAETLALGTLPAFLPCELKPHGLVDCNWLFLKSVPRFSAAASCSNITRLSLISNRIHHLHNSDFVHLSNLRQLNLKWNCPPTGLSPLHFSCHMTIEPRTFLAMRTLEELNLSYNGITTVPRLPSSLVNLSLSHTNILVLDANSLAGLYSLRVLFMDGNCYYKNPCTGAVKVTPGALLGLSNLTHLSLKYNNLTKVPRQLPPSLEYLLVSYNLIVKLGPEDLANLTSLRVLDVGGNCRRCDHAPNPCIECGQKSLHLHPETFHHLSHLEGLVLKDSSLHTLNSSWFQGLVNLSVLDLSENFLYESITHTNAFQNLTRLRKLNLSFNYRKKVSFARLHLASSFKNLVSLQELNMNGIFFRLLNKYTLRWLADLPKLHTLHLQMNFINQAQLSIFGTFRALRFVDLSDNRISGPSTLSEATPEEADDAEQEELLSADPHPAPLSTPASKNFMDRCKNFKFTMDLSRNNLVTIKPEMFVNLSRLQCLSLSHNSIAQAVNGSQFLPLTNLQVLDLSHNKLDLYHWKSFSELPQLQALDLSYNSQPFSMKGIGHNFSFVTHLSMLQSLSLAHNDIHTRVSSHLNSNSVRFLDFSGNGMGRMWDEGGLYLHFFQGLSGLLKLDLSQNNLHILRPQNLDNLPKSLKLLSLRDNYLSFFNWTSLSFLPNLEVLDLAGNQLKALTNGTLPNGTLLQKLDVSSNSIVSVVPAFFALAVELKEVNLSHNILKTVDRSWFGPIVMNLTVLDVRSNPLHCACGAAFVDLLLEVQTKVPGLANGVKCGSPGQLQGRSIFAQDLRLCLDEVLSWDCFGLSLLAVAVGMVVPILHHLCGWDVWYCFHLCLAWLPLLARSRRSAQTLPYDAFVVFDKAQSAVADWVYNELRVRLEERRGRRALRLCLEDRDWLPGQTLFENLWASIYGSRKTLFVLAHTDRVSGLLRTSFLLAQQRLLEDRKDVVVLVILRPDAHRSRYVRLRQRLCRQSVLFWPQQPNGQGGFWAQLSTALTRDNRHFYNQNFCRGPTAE
As to the kind of experiment: Activation of mouse TLR9 expressed in HEK293 assessed as induction of NF-kappaB activity reporter gene assay. The class given is cell-based.

The test system of test [3] is Splenocyte. As to the kind of experiment: Immunomodulatory activity in C57BL/6 mouse splenocytes bearing TLR7 receptor assessed as IL6 release at 100 ug/ml after 24 hrs by ELISA. The class given is functional, cell-based. An outline of the steps:
(§1)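 C57BL/6 splenocytes in RPMI 1640 with 10% FBS, penicillin/streptomycin, 2 mM L-glutamine, plated at 5 × 10^6 cells/mL; compounds in PBS added, 37 °C for 24 h. Supernatant IL-12 and IL-6 by ELISA; representative of three independent experiments.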
A general note: In an ELISA, binding on a coated surface is turned into a signal by an enzyme label.

The test system of test [4] is Splenocyte. As to the kind of experiment: Immunomodulatory activity in C57BL/6 mouse splenocytes bearing TLR7 receptor assessed as IL12 release at 100 ug/ml after 24 hrs by ELISA. The class given is functional, cell-based. An outline of the steps:
as §1

The subject of test [5] is PBMC. As to the kind of experiment: Immunomodulatory activity in human PBMC assessed as induction of IL12 at 100 ug/ml after 24 hrs. It is filed as functional, cell-based. The procedure, abridged:
(§2)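 Human PBMCs plated at 5 × 10^6 cells/mL; compounds dissolved in PBS added at various concentrations, 37 °C for 24 h. Supernatant cytokines/chemokines quantified with human Luminex multiplex kit.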

The subject of test [6] is PBMC. As to the kind of experiment: Immunomodulatory activity in human PBMC assessed as induction of TNFalpha at 100 ug/ml after 24 hrs. The class given is functional, cell-based. An outline of the steps:
as §2

Calls of active or inactive are those of the source. The rule behind the calls is not given here.

With `Nc1ccn([C@@H]2O[C@H](COP(=O)(S)O[C@H]3[C@@H](O)[C@H](n4cnc5c(N)ncnc54)O[C@@H]3CO)[C@@H](OP(=O)(S)OC[C@H]3O[C@@H](n4ccc(=O)[nH]c4=O)[C@H](O)[C@@H]3OP(=O)(S)OC[C@H]3O[C@@H](n4ccc5c(=O)[nH]c(N)nc54)[C@H](O)[C@@H]3OP(=O)(S)OC[C@H]3O[C@@H](n4ccc(N)nc4=O)[C@H](O)[C@@H]3OP(=O)(S)OC[C@H]3O[C@@H](n4ccc5c(=O)[nH]c(N)nc54)[C@H](O)[C@@H]3OP(=O)(S)OC[C@H]3O[C@@H](n4cnc5c(N)ncnc54)[C@H](O)[C@@H]3OP(=O)(S)OC[C@H]3O[C@@H](n4ccc5c(=O)[nH]c(N)nc54)[C@H](O)[C@@H]3OP(=O)(S)OC[C@H]3O[C@@H](n4ccc(N)nc4=O)[C@H](O)[C@@H]3OP(=O)(S)OC[C@H]3O[C@@H](n4ccc(=O)[nH]c4=O)[C@H](O)[C@@H]3OP(=O)(S)OC[C@H]3O[C@@H](n4ccc(=O)[nH]c4=O)[C@H](O)[C@@H]3OP(=O)(S)OCC(O)COP(=O)(S)O[C@H]3[C@@H](O)[C@H](n4ccc(=O)[nH]c4=O)O[C@@H]3COP(=O)(S)O[C@H]3[C@@H](O)[C@H](n4ccc(=O)[nH]c4=O)O[C@@H]3COP(=O)(S)O[C@H]3[C@@H](O)[C@H](n4ccc(N)nc4=O)O[C@@H]3COP(=O)(S)O[C@H]3[C@@H](O)[C@H](n4ccc5c(=O)[nH]c(N)nc54)O[C@@H]3COP(=O)(S)O[C@H]3[C@@H](O)[C@H](n4cnc5c(N)ncnc54)O[C@@H]3COP(=O)(S)O[C@H]3[C@@H](O)[C@H](n4ccc5c(=O)[nH]c(N)nc54)O[C@@H]3COP(=O)(S)O[C@H]3[C@@H](O)[C@H](n4ccc(N)nc4=O)O[C@@H]3COP(=O)(S)O[C@H]3[C@@H](O)[C@H](n4ccc5c(=O)[nH]c(N)nc54)O[C@@H]3COP(=O)(S)O[C@H]3[C@@H](O)[C@H](n4ccc(=O)[nH]c4=O)O[C@@H]3COP(=O)(S)O[C@H]3[C@@H](O)[C@H](n4ccc(N)nc4=O)O[C@@H]3COP(=O)(S)O[C@H]3[C@@H](O)[C@H](n4cnc5c(N)ncnc54)O[C@@H]3CO)[C@H]2O)c(=O)n1` (some centres not stated), the fold change (FC) in test [1] came to 27. The outcome in test [2] was inactive. Moreover, the result in test [3] and in test [4] was Active. Moreover, the figures for the Activity in test [5] and in test [6] were 487 pg/mL and 43.5 pg/mL, respectively.
For the compound `Nc1ccn([C@@H]2O[C@H](COP(=O)(S)O[C@H]3[C@@H](O)[C@H](n4cnc5c(N)ncnc54)O[C@@H]3COP(=O)(S)O[C@H]3[C@@H](O)[C@H](n4ccc5c(=O)[nH]c(N)nc54)O[C@@H]3COP(=O)(S)O[C@H]3[C@@H](O)[C@H](n4ccc(=O)[nH]c4=O)O[C@@H]3COP(=O)(S)O[C@H]3[C@@H](O)[C@H](n4ccc(=O)[nH]c4=O)O[C@@H]3COP(=O)(S)O[C@H]3[C@@H](O)[C@H](n4cnc5c(N)ncnc54)O[C@@H]3COP(=O)(S)O[C@H]3[C@@H](O)[C@H](n4cnc5c(N)ncnc54)O[C@@H]3CO)[C@@H](OP(=O)(S)OC[C@H]3O[C@@H](n4ccc5c(=O)[nH]c(N)nc54)[C@H](O)[C@@H]3OP(=O)(S)OC[C@H]3O[C@@H](n4ccc(N)nc4=O)[C@H](O)[C@@H]3OP(=O)(S)OC[C@H]3O[C@@H](n4ccc(=O)[nH]c4=O)[C@H](O)[C@@H]3OP(=O)(S)OC[C@H]3O[C@@H](n4ccc(=O)[nH]c4=O)[C@H](O)[C@@H]3OP(=O)(S)OCC(O)COP(=O)(S)O[C@H]3[C@@H](O)[C@H](n4ccc(=O)[nH]c4=O)O[C@@H]3COP(=O)(S)O[C@H]3[C@@H](O)[C@H](n4ccc(=O)[nH]c4=O)O[C@@H]3COP(=O)(S)O[C@H]3[C@@H](O)[C@H](n4ccc(N)nc4=O)O[C@@H]3COP(=O)(S)O[C@H]3[C@@H](O)[C@H](n4ccc5c(=O)[nH]c(N)nc54)O[C@@H]3COP(=O)(S)O[C@H]3[C@@H](O)[C@H](n4ccc(N)nc4=O)O[C@@H]3COP(=O)(S)O[C@H]3[C@@H](O)[C@H](n4cnc5c(N)ncnc54)O[C@@H]3COP(=O)(S)O[C@H]3[C@@H](O)[C@H](n4ccc5c(=O)[nH]c(N)nc54)O[C@@H]3COP(=O)(S)O[C@H]3[C@@H](O)[C@H](n4ccc(=O)[nH]c4=O)O[C@@H]3COP(=O)(S)O[C@H]3[C@@H](O)[C@H](n4ccc(=O)[nH]c4=O)O[C@@H]3COP(=O)(S)O[C@H]3[C@@H](O)[C@H](n4cnc5c(N)ncnc54)O[C@@H]3COP(=O)(S)O[C@H]3[C@@H](O)[C@H](n4cnc5c(N)ncnc54)O[C@@H]3CO)[C@H]2O)c(=O)n1` (some centres not stated), the fold change (FC) in test [1] was determined as 20.9. For the same compound, in test [2], the result was inactive. Moreover, the outcome in test [3] and in test [4] was Active. Also, the Activity in test [5] is 340 pg/mL; in test [6], 8.8 pg/mL.

The values above are taken from ChEMBL document CHEMBL1154352, “Toll-like receptor 7 selective synthetic oligoribonucleotide agonists: synthesis and structure-activity relationship studies” (J Med Chem, 2009).
